Data: ChEMBL document CHEMBL3862007, “Synthesis and antimicrobial activity of small cationic amphipathic aminobenzamide marine natural product mimics and evaluation of relevance against clinical isolates including ESBL-CARBA producing multi-resistant bacteria” (Bioorg Med Chem, 2016)

What was measured:
[1] = system: Escherichia coli; assay: Antibacterial activity against Escherichia coli clinical isolate after 24 hrs by microdilution method; format: functional
[2] = system: Pseudomonas aeruginosa; assay: Antibacterial activity against multi-drug resistant/VIM-2 producing Pseudomonas aeruginosa K34-7 after 24 hrs by microdilution method; format: functional; conditions: K34-7, 24 h
[3] = system: Staphylococcus aureus; assay: Antibacterial activity against Staphylococcus aureus ATCC 9144 after 48 hrs by microdilution method; format: functional; conditions: ATCC 9144, 48 h
[4] = system: Escherichia coli; assay: Antibacterial activity against multi-drug resistant/VIM-29 producing Escherichia coli 50639799 after 24 hrs by microdilution method; format: functional; conditions: Escherichia coli, 50639799, 24 h
[5] = system: Escherichia coli; assay: Antibacterial activity against multi-drug resistant/NDM-1 producing Escherichia coli 50739822 after 24 hrs by microdilution method; format: functional; conditions: Escherichia coli, 50739822, 24 h
[6] = system: Bacillus subtilis; assay: Antibacterial activity against Bacillus subtilis 168 ATCC 23857 after 48 hrs by microdilution method; format: functional; conditions: subsp. subtilis str. 168 ATCC 23857, 48 h
[7] = system: Klebsiella pneumoniae; assay: Antibacterial activity against multi-drug resistant/VIM1 producing Klebsiella pneumoniae 50667959 after 24 hrs by microdilution method; format: functional; conditions: Klebsiella pneumoniae, 50667959, 24 h
[8] = Hemolytic activity in human RBC after 1 hr; format: ADME, cell-based; conditions: Erythrocyte
[9] = system: Corynebacterium glutamicum; assay: Antibacterial activity against Corynebacterium glutamicum ATCC 13032 after 48 hrs by microdilution method; format: functional; conditions: ATCC 13032, 48 h
[10] = system: Pseudomonas aeruginosa; assay: Antibacterial activity against multi-drug resistant/VIM producing Pseudomonas aeruginosa 50692520 after 24 hrs by microdilution method; format: functional; conditions: Pseudomonas aeruginosa, 50692520, 24 h
[11] = system: Enterococcus sp.; assay: Antibacterial activity against Enterococcus sp. clinical isolate after 24 hrs by microdilution method; format: functional
[12] = system: Pseudomonas aeruginosa; assay: Antibacterial activity against multi-drug resistant/NDM1 producing Pseudomonas aeruginosa 50692172 after 24 hrs by microdilution method; format: functional; conditions: Pseudomonas aeruginosa, 50692172, 24 h
[13] = system: Pseudomonas aeruginosa; assay: Antibacterial activity against multi-drug resistant/IMP-14 producing Pseudomonas aeruginosa K44-24 after 24 hrs by microdilution method; format: functional; conditions: K44-24, 24 h
[14] = system: Acinetobacter baumannii; assay: Antibacterial activity against multi-drug resistant/OXA-24 producing Acinetobacter baumannii K55-13 after 24 hrs by microdilution method; format: functional; conditions: K55-13, 24 h
[15] = system: Klebsiella pneumoniae; assay: Antibacterial activity against multi-drug resistant/NDM1/OXA-181 producing Klebsiella pneumoniae 50531633 after 24 hrs by microdilution method; format: functional; conditions: Klebsiella pneumoniae, 50531633, 24 h
[16] = system: Escherichia coli; assay: Antibacterial activity against multi-drug resistant/IMP-26 producing Escherichia coli 50857972 after 24 hrs by microdilution method; format: functional; conditions: Escherichia coli, 50857972, 24 h
[17] = system: Staphylococcus aureus; assay: Antibacterial activity against methicillin resistant Staphylococcus aureus IHT 99040 after 24 hrs by microdilution method; format: functional; conditions: IHT 99040, 24 h
[18] = system: Klebsiella pneumoniae; assay: Antibacterial activity against multi-drug resistant/NDM1 producing Klebsiella pneumoniae K66-45 after 24 hrs by microdilution method; format: functional; conditions: K66-45, 24 h
[19] = system: Acinetobacter baumannii; assay: Antibacterial activity against multi-drug resistant/OXA-58 producing Acinetobacter baumannii K12-21 after 24 hrs by microdilution method; format: functional; conditions: K12-21, 24 h
[20] = system: Pseudomonas aeruginosa; assay: Antibacterial activity against Pseudomonas aeruginosa PAO1 DSM 19880 (ATCC 15692) after 48 hrs by microdilution method; format: functional
[21] = system: Acinetobacter baumannii; assay: Antibacterial activity against multi-drug resistant/OXA-23 producing Acinetobacter baumannii K63-58 after 24 hrs by microdilution method; format: functional; conditions: K63-58, 24 h
[22] = system: Escherichia coli; assay: Antibacterial activity against multi-drug resistant/NDM-1 producing Escherichia coli 50676002 after 24 hrs by microdilution method; format: functional; conditions: Escherichia coli, 50676002, 24 h
[23] = Selectivity index, ratio of hemolytic EC50 for human RBC to MIC for Staphylococcus aureus ATCC 9144
[24] = system: Enterococcus faecium; assay: Antibacterial activity against vancomycin-resistant Enterococcus faecium 50758899 after 24 hrs by microdilution method; format: functional; conditions: Enterococcus faecium, 50758899, 24 h
[25] = system: Escherichia coli; assay: Antibacterial activity against multi-drug resistant/OXA-48 producing Escherichia coli 50579417 after 24 hrs by microdilution method; format: functional; conditions: Escherichia coli, 50579417, 24 h
[26] = system: Staphylococcus aureus; assay: Antibacterial activity against methicillin resistant Staphylococcus aureus NCTC 10442 after 24 hrs by microdilution method; format: functional; conditions: NCTC 10442, 24 h
[27] = system: Enterococcus faecium; assay: Antibacterial activity against vancomycin-resistant Enterococcus faecium TUH50-22 after 24 hrs by microdilution method; format: functional; conditions: TUH50-22, 24 h
[28] = system: Klebsiella pneumoniae; assay: Antibacterial activity against multi-drug resistant/KPC-2 producing Klebsiella pneumoniae K47-25 after 24 hrs by microdilution method; format: functional; conditions: K47-25, 24 h
[29] = Antibacterial activity against methicillin-resistant Staphylococcus epidermidis RP62A CCUG 31568 (ATCC 35984) after 48 hrs by microdilution method; format: functional
Procedure, shortened: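 Broth microdilution MIC against the reference-strain panel. Compounds were supplied as HCl salts for aqueous solubility in the test medium. Precipitation in the test buffer is flagged at higher concentrations.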

[30] = system: Staphylococcus aureus; assay: Antibacterial activity against methicillin resistant Staphylococcus aureus clinical isolate WIS after 24 hrs by microdilution method; format: functional
[31] = system: Pseudomonas aeruginosa; assay: Antibacterial activity against multi-drug resistant/VIM-4 producing Pseudomonas aeruginosa K34-73 after 24 hrs by microdilution method; format: functional; conditions: K34-73, 24 h
[32] = system: Pseudomonas aeruginosa; assay: Antibacterial activity against Pseudomonas aeruginosa clinical isolate after 24 hrs by microdilution method; format: functional
[33] = system: Enterococcus faecium; assay: Antibacterial activity against vancomycin-resistant Enterococcus faecium K36-18 after 24 hrs by microdilution method; format: functional; conditions: K36-18, 24 h
[34] = system: Staphylococcus aureus; assay: Antibacterial activity against Staphylococcus aureus clinical isolate after 24 hrs by microdilution method; format: functional
[35] = system: Enterococcus faecium; assay: Antibacterial activity against vancomycin-resistant Enterococcus faecium 50673722 after 24 hrs by microdilution method; format: functional; conditions: Enterococcus faecium, 50673722, 24 h
[36] = system: Staphylococcus aureus; assay: Antibacterial activity against methicillin resistant Staphylococcus aureus clinical isolate 85/2082 after 24 hrs by microdilution method; format: functional; conditions: isolate 85/2082, 24 h
[37] = system: Enterococcus faecium; assay: Antibacterial activity against vancomycin-resistant Enterococcus faecium 50901530 after 24 hrs by microdilution method; format: functional; conditions: Enterococcus faecium, 50901530, 24 h
[38] = system: Acinetobacter baumannii; assay: Antibacterial activity against multi-drug resistant/OXA-23 producing Acinetobacter baumannii K44-35 after 24 hrs by microdilution method; format: functional; conditions: K44-35, 24 h
[39] = system: Acinetobacter baumannii; assay: Antibacterial activity against multi-drug resistant/OXA-23 producing Acinetobacter baumannii K47-42 after 24 hrs by microdilution method; format: functional; conditions: K47-42, 24 h
[40] = system: Klebsiella pneumoniae; assay: Antibacterial activity against multi-drug resistant/OXA-245 producing Klebsiella pneumoniae 50625602 after 24 hrs by microdilution method; format: functional; conditions: Klebsiella pneumoniae, 50625602, 24 h
[41] = system: Klebsiella pneumoniae; assay: Antibacterial activity against Klebsiella pneumoniae clinical isolate after 24 hrs by microdilution method; format: functional
[42] = system: Escherichia coli; assay: Antibacterial activity against Escherichia coli ATCC 25922 after 48 hrs by microdilution method; format: functional; conditions: ATCC 25922, 48 h
[43] = system: Staphylococcus aureus; assay: Antibacterial activity against methicillin resistant Staphylococcus aureus N315 after 24 hrs by microdilution method; format: functional; conditions: N315, 24 h
[44] = Aqueous solubility of the compound; format: physicochemical; conditions: buffer
[45] = Hemolytic activity in human RBC at 64 ug/ml after 1 hr relative to control; format: ADME, cell-based, Erythrocyte; conditions: red blood cells (RBC), read-out: Activity

CC(C)(C)c1cc(C(=O)Nc2ccccc2C(=O)NCCNC(=N)N)cc(C(C)(C)C)c1.Cl
MIC [1]: 8 µg/mL | MIC90 [1]: 8 µg/mL | MIC [2]: > 32 µg/mL | MIC [3]: 1 µg/mL | MIC [4]: 16 µg/mL | MIC [5]: 32 µg/mL | MIC [6]: 1 µg/mL | MIC [7]: 32 µg/mL | EC50 [8]: 37 µg/mL | MIC [9]: 0.5 µg/mL | MIC [10]: 32 µg/mL | MIC [11]: 8 µg/mL | MIC90 [11]: 4 µg/mL | MIC [12]: 32 µg/mL | MIC [13]: > 32 µg/mL | MIC [14]: 32 µg/mL | MIC [15]: 16 µg/mL | MIC [16]: 16 µg/mL | MIC [17]: > 4 µg/mL | MIC [18]: 32 µg/mL | MIC [19]: 32 µg/mL | MIC [20]: 16 µg/mL | MIC [21]: 32 µg/mL | MIC [22]: > 32 µg/mL | Selectivity Index [23]: 37 | MIC [24]: 8 µg/mL | MIC [25]: 32 µg/mL | MIC [26]: 4 µg/mL | MIC [27]: 4 µg/mL | MIC [28]: 32 µg/mL | MIC [29]: 2 µg/mL | MIC [30]: 4 µg/mL | MIC [31]: > 32 µg/mL | MIC [32]: 16 µg/mL | MIC90 [32]: 32 µg/mL | MIC [33]: 8 µg/mL | MIC [34]: 2 µg/mL | MIC90 [34]: 2 µg/mL | MIC [35]: 8 µg/mL | MIC [36]: 4 µg/mL | MIC [37]: 4 µg/mL | MIC [38]: 16 µg/mL | MIC [39]: 16 µg/mL | MIC [40]: 16 µg/mL | MIC [41]: 16 µg/mL | MIC90 [41]: 16 µg/mL | MIC [42]: 8 µg/mL | MIC [43]: 4 µg/mL

CC(C)(C)c1cc(C(=O)Nc2cccc(C(=O)NCCNC(=N)N)c2)cc(C(C)(C)C)c1.Cl
MIC [1]: 16 µg/mL | MIC90 [1]: 16 µg/mL | MIC [2]: 16 µg/mL | MIC [3]: 4 µg/mL | MIC [4]: 16 µg/mL | MIC [5]: 32 µg/mL | MIC [6]: 4 µg/mL | MIC [7]: 16 µg/mL | EC50 [8]: 37 µg/mL | MIC [9]: 2 µg/mL | MIC [10]: 16 µg/mL | MIC [11]: 16 µg/mL | MIC90 [11]: 8 µg/mL | MIC [12]: 16 µg/mL | MIC [13]: 16 µg/mL | MIC [14]: > 32 µg/mL | MIC [15]: 16 µg/mL | MIC [16]: 16 µg/mL | MIC [17]: > 8 µg/mL | MIC [18]: 16 µg/mL | MIC [19]: 32 µg/mL | MIC [20]: 8 µg/mL | MIC [21]: 32 µg/mL | MIC [22]: 16 µg/mL | Selectivity Index [23]: 9.3 | MIC [24]: 8 µg/mL | MIC [25]: 32 µg/mL | MIC [26]: 8 µg/mL | MIC [27]: 8 µg/mL | MIC [28]: > 32 µg/mL | MIC [29]: 4 µg/mL | MIC [30]: 8 µg/mL | MIC [31]: > 32 µg/mL | MIC [32]: 8 µg/mL | MIC90 [32]: 16 µg/mL | MIC [33]: 8 µg/mL | MIC [34]: 4 µg/mL | MIC90 [34]: 4 µg/mL | MIC [35]: 8 µg/mL | MIC [36]: 8 µg/mL | MIC [37]: 8 µg/mL | MIC [38]: 32 µg/mL | MIC [39]: 32 µg/mL | MIC [40]: 16 µg/mL | MIC [41]: 16 µg/mL | MIC90 [41]: 16 µg/mL | MIC [42]: 8 µg/mL | MIC [43]: 8 µg/mL

CC(C)(C)c1cc(C(=O)Nc2ccc(CC(=O)NCCNC(=N)N)cc2)cc(C(C)(C)C)c1.Cl
MIC [3]: 4 µg/mL | MIC [6]: 4 µg/mL | EC50 [8]: > 64 µg/mL | MIC [9]: 2 µg/mL | MIC [20]: 16 µg/mL | Selectivity Index [23]: > 16 | MIC [29]: 4 µg/mL | solubility [44]: Insoluble | hemolysis at 1 h, 64 ug/ml [45]: 35% | MIC [42]: 16 µg/mL
